Laboratory results: publication PMC8268672 (Bioorganic Chemistry, 2021)
Values after ≈ are worked out from the molar mass of the structure shown. Where two headings read alike, the source gives them in different places.

What was measured:
[1] = system: Escherichia coli (ATCC 8739); experiment: MIC, broth microdilution; type: cell-based; details: ATCC8739, read-out: Minimum inhibitory concentration (MIC), EC
In short: (§1)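 Broth microdilution per CLSI in Mueller-Hinton broth, using two-fold serial dilutions of test compound and reference drugs from 512 to 0.25. Bacterial broth cultures were grown 2-6 h to 0.5 McFarland turbidity, then diluted with sterile solution to the final inoculum. MIC is reported in µg/mL.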

[2] = system: Pseudomonas aeruginosa (MCCB 0035); experiment: MIC, broth microdilution; type: cell-based; details: read-out: Minimum inhibitory concentration (MIC), PA
In short: as §1

[3] = system: Klebsiella aerogenes (NCIM-2098); experiment: MIC, broth microdilution; type: cell-based; details: NCIM2098, read-out: Minimum inhibitory concentration (MIC), KA
In short: (§2)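 Antibacterial MICs by CLSI broth microdilution in Mueller-Hinton broth. Test compounds and standard drugs are serially diluted two-fold from 512 to 0.25. The bacterial broth culture is grown 2-6 h to a 0.5 McFarland turbidity, then adjusted with sterile solution to the final inoculum.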

[4] = system: Staphylococcus aureus (ATCC 29213); experiment: MIC, broth microdilution; type: cell-based; details: ATCC29213, read-out: Minimum inhibitory concentration (MIC), SA
In short: as §2

[5] = system: Bacillus cereus (NCIM-2458); experiment: MIC, broth microdilution; type: cell-based; details: NCIM2458, read-out: Minimum inhibitory concentration (MIC), BC
In short: as §1

[6] = system: Aspergillus niger (NCIM 2191); experiment: MIC, broth microdilution; type: cell-based; details: NCIM2191, read-out: Minimum inhibitory concentration (MIC), AN
In short: (§3)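 Antifungal MICs by CLSI broth microdilution in Sabouraud liquid medium. Test compounds and standard drugs are serially diluted two-fold from 512 to 0.25. The fungal broth culture is grown 24 h at 35 °C to a 0.5 McFarland turbidity, then adjusted with sterile solution to the final inoculum.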

[7] = system: Candida albicans (NCIM 2087); experiment: MIC, broth microdilution; type: cell-based; details: NCIM2087, read-out: Minimum inhibitory concentration (MIC), CA
In short: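 CLSI broth microdilution in Sabouraud liquid medium, with test compound two-fold serially diluted from 512 to 0.25. Fungal broth culture grown 24 h at 35 °C to 0.5 McFarland turbidity, then adjusted with sterile solution to a final […] inoculum. MIC expressed in µg/mL.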

[8] = system: Aspergillus fumigatus (NCIM 2081); experiment: MIC, broth microdilution; type: cell-based; details: NCIM2081, read-out: Minimum inhibitory concentration (MIC), AF
In short: as §3

[9] = system: Cryptococcus neoformans (ATCC 9011); experiment: MIC, broth microdilution; type: cell-based; details: ATCC9011, read-out: Minimum inhibitory concentration (MIC), CN
In short: as §3

[10] = system: Escherichia coli (ATCC 8739); experiment: Agar disk diffusion, inhibition zone; type: cell-based; details: 100 µg/8 mm disc, triplicate, mean ± SD
In short: (§4)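 Agar disk diffusion on Mueller-Hinton agar plates seeded with a standard bacterial suspension. Test compound stock in DMSO, diluted with distilled water; 8 mm sterile filter-paper discs soaked in the solution. Ampicillin was the reference. Plates incubated at 35 °C for 24 h, in triplicate. Read-out is the average inhibition-zone diameter (mm) around each disc.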

[11] = system: Pseudomonas aeruginosa (MCCB 0035); experiment: Agar disk diffusion, inhibition zone; type: cell-based; details: 100 µg/8 mm disc, triplicate, mean ± SD
[12] = system: Salmonella typhimurium (NCIM-2501); experiment: Agar disk diffusion, inhibition zone; type: cell-based; details: 100 µg/8 mm disc, triplicate, mean ± SD
[13] = system: Klebsiella aerogenes (NCIM-2098); experiment: Agar disk diffusion, inhibition zone; type: cell-based; details: 100 µg/8 mm disc, triplicate, mean ± SD
[14] = system: Staphylococcus aureus (ATCC 29213); experiment: Agar disk diffusion, inhibition zone; type: cell-based; details: 100 µg/8 mm disc, triplicate, mean ± SD
In short: as §4

[15] = system: Bacillus cereus (NCIM-2458); experiment: Agar disk diffusion, inhibition zone; type: cell-based; details: 100 µg/8 mm disc, triplicate, mean ± SD
[16] = system: Lactobacillus casei (NCIM-2651); experiment: Agar disk diffusion, inhibition zone; type: cell-based; details: 100 µg/8 mm disc, triplicate, mean ± SD
[17] = system: Streptococcus pneumonia (ATCC 49619); experiment: Agar disk diffusion, inhibition zone; type: cell-based; details: 100 µg/8 mm disc, triplicate, mean ± SD
[18] = system: Aspergillus niger (NCIM 2191); experiment: Agar disk diffusion, inhibition zone; type: cell-based; details: 100 µg/8 mm disc, triplicate, mean ± SD
In short: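 For the fungal strain, discs soaked in test compound solution (DMSO stock diluted with distilled water) sat on seeded Mueller-Hinton agar. Clotrimazole was the reference. Incubation ran 48 h at 35 °C, in triplicate. Zone of growth inhibition recorded in mm as the mean diameter around each disc.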

[19] = system: Candida albicans (NCIM 2087); experiment: Agar disk diffusion, inhibition zone; type: cell-based; details: 100 µg/8 mm disc, triplicate, mean ± SD
[20] = system: Aspergillus fumigatus (NCIM 2081); experiment: Agar disk diffusion, inhibition zone; type: cell-based; details: 100 µg/8 mm disc, triplicate, mean ± SD
[21] = system: Cryptococcus neoformans (ATCC 9011); experiment: Agar disk diffusion, inhibition zone; type: cell-based; details: 100 µg/8 mm disc, triplicate, mean ± SD
Vaccinia virus = experiment: microbe, parasite or virus in culture; type: cell-based; details: Orthopoxvirus vaccinia, HEL, read-out: Antiviral EC50, Vaccinia virus
Adeno virus-2 = experiment: CPE reduction assay in HEL cells; type: cell-based; details: read-out: Antiviral EC50, Adeno virus-2
Human Coronavirus (229E) = experiment: CPE reduction assay in HEL cells; type: cell-based; details: read-out: Antiviral EC50, Human Coronavirus (229E)
Para-influenza-3 virus = experiment: CPE reduction assay in Vero cells; type: cell-based, Parainfluenza-3 virus; details: Vero, read-out: Antiviral EC50, Para-influenza-3 virus
Reovirus-1 = experiment: CPE reduction assay in Vero cells; type: cell-based; details: read-out: Antiviral EC50, Reovirus-1
Sindbis virus = experiment: CPE reduction assay in Vero cells; type: cell-based; details: read-out: Antiviral EC50, Sindbis virus
Coxsackie virus B4 = experiment: CPE reduction assay in Vero cells; type: cell-based; details: Enterovirus B, read-out: Antiviral EC50, Coxsackie virus B4
Punta Toro virus = experiment: CPE reduction assay in Vero cells; type: cell-based; details: read-out: Antiviral EC50, Punta Toro virus
Yellow Fever virus = experiment: microbe, parasite or virus in culture; type: cell-based; details: Yellow fever virus, Vero, read-out: Antiviral EC50, Yellow Fever virus
[22] = system: Influenza A/H1N1 A/Ned/378/05; experiment: CPE reduction assay in MDCK cells; type: cell-based; details: Influenza A virus
[23] = system: Influenza A/H3N2 A/HK/7/87; experiment: CPE reduction assay in MDCK cells; type: cell-based; details: Influenza A virus
Influenza B B/Ned/537/05 = experiment: CPE reduction assay in MDCK cells; type: cell-based; details: Influenza B virus, read-out: Antiviral EC50, Influenza B B/Ned/537/05, MTS
[24] = system: Human embryonic lung (HEL) cells; details: HEL cell cultures; microscopically detectable alteration of normal cell morphology
Vero cells = details: Vero cell cultures; microscopically detectable alteration of normal cell morphology
[25] = system: Madin Darby canine kidney (MDCK) cells; details: dog
MT4 cells = details: MT4 cell cultures; colorimetric MTT cell viability assay
S. aureus DNA gyrase = S. aureus DNA gyrase (Staphylococcus aureus, UniProt P0A0K8+P20831); experiment: DNA Gyrase inhibition assay; type: biochemical
[26] = read-out: Antiviral EC50, Influenza A/H1N1 A/Ned/378/05, MTS
[27] = read-out: Antiviral EC50, Influenza A/H1N1 A/Ned/378/05, visual CPE score
[28] = read-out: Antiviral EC50, Influenza A/H3N2 A/HK/7/87, MTS
[29] = read-out: Antiviral EC50, Influenza A/H3N2 A/HK/7/87, visual CPE score

S. aureus DNA gyrase, sequence (P20831 whole entry): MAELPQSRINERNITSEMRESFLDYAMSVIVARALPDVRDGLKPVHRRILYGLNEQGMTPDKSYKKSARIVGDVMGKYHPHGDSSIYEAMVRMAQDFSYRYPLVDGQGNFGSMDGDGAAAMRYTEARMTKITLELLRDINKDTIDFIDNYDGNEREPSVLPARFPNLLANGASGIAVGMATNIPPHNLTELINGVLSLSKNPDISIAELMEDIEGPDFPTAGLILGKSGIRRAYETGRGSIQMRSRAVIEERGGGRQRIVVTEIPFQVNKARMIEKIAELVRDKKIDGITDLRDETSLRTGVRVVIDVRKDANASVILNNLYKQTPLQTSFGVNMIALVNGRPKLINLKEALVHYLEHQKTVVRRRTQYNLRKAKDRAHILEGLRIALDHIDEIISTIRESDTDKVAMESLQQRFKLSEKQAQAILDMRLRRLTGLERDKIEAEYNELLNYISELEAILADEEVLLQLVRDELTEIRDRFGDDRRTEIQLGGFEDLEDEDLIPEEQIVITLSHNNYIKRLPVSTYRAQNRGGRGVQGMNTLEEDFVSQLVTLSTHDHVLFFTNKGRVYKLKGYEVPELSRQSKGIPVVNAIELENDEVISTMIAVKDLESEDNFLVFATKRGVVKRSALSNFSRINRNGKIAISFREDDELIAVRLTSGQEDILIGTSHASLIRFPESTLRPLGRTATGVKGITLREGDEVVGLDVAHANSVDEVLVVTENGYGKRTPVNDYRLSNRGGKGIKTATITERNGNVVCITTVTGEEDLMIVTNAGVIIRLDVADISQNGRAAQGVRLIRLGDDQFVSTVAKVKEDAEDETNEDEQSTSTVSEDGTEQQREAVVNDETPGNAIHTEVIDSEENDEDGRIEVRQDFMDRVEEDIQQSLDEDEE
S. aureus DNA gyrase, sequence (P0A0K8 whole entry): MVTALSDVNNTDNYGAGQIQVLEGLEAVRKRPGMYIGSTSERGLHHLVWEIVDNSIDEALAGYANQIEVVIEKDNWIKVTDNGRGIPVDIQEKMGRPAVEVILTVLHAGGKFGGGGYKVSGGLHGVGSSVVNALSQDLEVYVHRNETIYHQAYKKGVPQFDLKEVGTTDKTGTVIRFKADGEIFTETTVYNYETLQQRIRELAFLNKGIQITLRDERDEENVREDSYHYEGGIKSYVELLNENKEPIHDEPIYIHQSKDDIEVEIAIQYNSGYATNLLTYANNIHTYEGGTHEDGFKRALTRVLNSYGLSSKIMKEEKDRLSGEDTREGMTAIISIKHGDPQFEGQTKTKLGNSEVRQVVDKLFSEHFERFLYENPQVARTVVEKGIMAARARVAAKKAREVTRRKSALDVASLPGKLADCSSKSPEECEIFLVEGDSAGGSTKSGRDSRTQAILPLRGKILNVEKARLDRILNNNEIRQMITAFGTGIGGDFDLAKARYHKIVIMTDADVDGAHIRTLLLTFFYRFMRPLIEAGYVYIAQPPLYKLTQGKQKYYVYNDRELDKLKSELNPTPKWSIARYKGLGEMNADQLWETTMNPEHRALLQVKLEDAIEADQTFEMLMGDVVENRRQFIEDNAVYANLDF

Row | Compound | MIC [1] | MIC [2] | MIC [3] | MIC [4] | MIC [5] | MIC [6] | MIC [7] | MIC [8] | MIC [9] | Diameter of growth inhibition zone, EC [10] | Diameter of growth inhibition zone, PA [11] | Diameter of growth inhibition zone, ST [12] | Diameter of growth inhibition zone, KA [13] | Diameter of growth inhibition zone, SA [14] | Diameter of growth inhibition zone, BC [15] | Diameter of growth inhibition zone, LC [16] | Diameter of growth inhibition zone, SP [17] | Diameter of growth inhibition zone, AN [18] | Diameter of growth inhibition zone, CA [19] | Diameter of growth inhibition zone, AF [20] | further results
1 | Cc1ccc(S(=O)(=O)N2C(=O)CSC2c2ccccc2O)cc1 (stereo not shown) [5k, 2-(2-Hydroxyphenyl)-3-[(4-methylphenyl)sulfonyl]-1,3-thiazolidin-4-one] | 32 µg/mL (≈ 91.6 µM) | 32 µg/mL (≈ 91.6 µM) | 32 µg/mL (≈ 91.6 µM) | 64 µg/mL (≈ 183 µM) | 64 µg/mL (≈ 183 µM) | 32 µg/mL (≈ 91.6 µM) | 16 µg/mL (≈ 45.8 µM) | 32 µg/mL (≈ 91.6 µM) | 64 µg/mL (≈ 183 µM) | 18.8 ± 0.9 mm | 17.5 ± 0.6 mm | 10 ± 0.8 mm | 12 ± 0.48 mm | 16 ± 0.32 mm | 10 ± 0.3 mm | 10 ± 1.25 mm | 08 ± 0.3 mm | 15 ± 0.93 mm | 16 ± 0.32 mm | 13 ± 1.5 mm | Diameter of growth inhibition zone, CN [21]: 11 ± 1.2 mm; EC50 (Vaccinia virus): > 100 µM; EC50 (Adeno virus-2): > 100 µM; EC50 (Human Coronavirus (229E)): > 100 µM; EC50 (Para-influenza-3 virus): > 100 µM; EC50 (Reovirus-1): > 100 µM; EC50 (Sindbis virus): > 100 µM; EC50 (Coxsackie virus B4): > 100 µM; EC50 (Punta Toro virus): > 100 µM; EC50 (Yellow Fever virus): > 100 µM; EC50 [22, 26]: > 100 µM; EC50 [22, 27]: > 100 µM; EC50 [23, 28]: > 100 µM; EC50 [23, 29]: > 100 µM; EC50 (Influenza B B/Ned/537/05): > 100 µM; Minimum cytotoxic conc. [24]: >100 µM; Minimum cytotoxic conc. (Vero cells): >100 µM; Cytotoxicity, Minimum cytotoxic conc. [25]: >100 µM; Minimum cytotoxic conc. (MT4 cells): >125 µM
2 | Cc1ccc(S(=O)(=O)N2C(=O)CSC2c2cccc(Br)c2)cc1 (stereo not shown) [5c, 2-(3-Bromophenyl)-3-[(4-methylphenyl)sulfonyl]-1,3-thiazolidin-4-one] | 16 µg/mL (≈ 38.8 µM) | 16 µg/mL (≈ 38.8 µM) | 16 µg/mL (≈ 38.8 µM) | 32 µg/mL (≈ 77.6 µM) | 32 µg/mL (≈ 77.6 µM) | 32 µg/mL (≈ 77.6 µM) | 32 µg/mL (≈ 77.6 µM) | 32 µg/mL (≈ 77.6 µM) | 64 µg/mL (≈ 155 µM) | 19 ± 0.53 mm | 16 ± 1.5 mm | 12 ± 0.32 mm | 14 ± 0.6 mm | 17 ± 1.2 mm | 12 ± 0.32 mm | 14 ± 0.43 mm | 10 ± 0.9 mm | 12 ± 0.6 mm | 12.1 ± 0.9 mm | 11 ± 1.5 mm | Diameter of growth inhibition zone, CN [21]: 7.5 ± 0.5 mm; EC50 (Vaccinia virus): > 100 µM; EC50 (Adeno virus-2): > 100 µM; EC50 (Human Coronavirus (229E)): > 100 µM; EC50 (Para-influenza-3 virus): > 100 µM; EC50 (Reovirus-1): > 100 µM; EC50 (Sindbis virus): > 100 µM; EC50 (Coxsackie virus B4): > 100 µM; EC50 (Punta Toro virus): > 100 µM; EC50 (Yellow Fever virus): > 100 µM; EC50 [22, 26]: > 100 µM; EC50 [22, 27]: > 100 µM; EC50 [23, 28]: > 100 µM; EC50 [23, 29]: > 100 µM; EC50 (Influenza B B/Ned/537/05): > 100 µM; Minimum cytotoxic conc. [24]: >100 µM; Minimum cytotoxic conc. (Vero cells): >100 µM; Cytotoxicity, Minimum cytotoxic conc. [25]: >100 µM; Minimum cytotoxic conc. (MT4 cells): >125 µM
3 | Cc1ccc(S(=O)(=O)N2C(=O)CSC2c2ccc(F)cc2)cc1 (stereo not shown) [5j, 2-(4-Fluorophenyl)-3-[(4-methylphenyl)sulfonyl]-1,3-thiazolidin-4-one] | 2 µg/mL (≈ 5.69 µM) | 2 µg/mL (≈ 5.69 µM) | 16 µg/mL (≈ 45.5 µM) | 4 µg/mL (≈ 11.4 µM) | 8 µg/mL (≈ 22.8 µM) | 8 µg/mL (≈ 22.8 µM) | 4 µg/mL (≈ 11.4 µM) | 4 µg/mL (≈ 11.4 µM) | 4 µg/mL (≈ 11.4 µM) | 25.9 ± 0.32 mm | 25 ± 1.5 mm | 18 ± 0.3 mm | 14 ± 0.94 mm | 23 ± 1.1 mm | 18 ± 0.5 mm | 19 ± 0.5 mm | 10 ± 0.6 mm | 19 ± 0.6 mm | 21 ± 0.9 mm | 19 ± 1.2 mm | Diameter of growth inhibition zone, CN [21]: 13 ± 1.5 mm; IC50 (S. aureus DNA gyrase): 4.26 µM
